Test results: ChEMBL document CHEMBL1137939, “Manipulation of kinetic profiles in 2-aryl propionic acid cyclooxygenase inhibitors” (Bioorg Med Chem Lett, 2004)

Target: T1, Prostaglandin G/H synthase 1 (Ovis aries, UniProt P05979)
T1 sequence (P05979 whole entry): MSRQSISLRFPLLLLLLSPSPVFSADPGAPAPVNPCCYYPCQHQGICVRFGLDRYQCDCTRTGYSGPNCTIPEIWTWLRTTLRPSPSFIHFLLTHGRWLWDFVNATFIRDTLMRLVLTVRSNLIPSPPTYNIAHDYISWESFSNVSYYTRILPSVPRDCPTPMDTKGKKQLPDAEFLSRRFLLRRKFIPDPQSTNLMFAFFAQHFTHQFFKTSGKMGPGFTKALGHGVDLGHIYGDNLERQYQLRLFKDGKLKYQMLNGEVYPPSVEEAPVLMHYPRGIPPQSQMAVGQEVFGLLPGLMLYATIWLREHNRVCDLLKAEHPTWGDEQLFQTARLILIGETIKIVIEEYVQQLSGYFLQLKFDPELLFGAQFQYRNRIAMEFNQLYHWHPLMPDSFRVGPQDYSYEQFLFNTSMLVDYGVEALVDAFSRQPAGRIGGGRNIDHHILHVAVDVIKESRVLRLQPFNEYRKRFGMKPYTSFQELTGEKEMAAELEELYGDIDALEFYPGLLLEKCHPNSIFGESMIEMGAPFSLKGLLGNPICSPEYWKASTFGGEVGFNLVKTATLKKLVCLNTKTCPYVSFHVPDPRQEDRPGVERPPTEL
Test: Reversible competitive inhibition of prostaglandin G/H synthase 1
Summary of the method: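 Ovine seminal vesicle COX-1, purified to >95% (Coomassie SDS-PAGE) and hematin-reconstituted. Coupled cyclooxygenase-peroxidase assay at 22 °C in 0.1 M Tris–HCl pH 8.0, read as TMPD oxidation after arachidonic acid start. Initial rates were taken because the enzyme auto-inactivates. Hydrogen-peroxide-initiated controls checked for peroxidase inhibition.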

Structure (SMILES) | IC50
COC(=O)C(C)c1ccc(-c2ccccc2)cc1 (stereo not given) | 28.5 µM
CC(C(=O)N(C)C)c1ccc(-c2ccccc2)c(F)c1 (stereo not given) | 215 µM
CC(C)Cc1ccc(C(C)C(=O)O)cc1Br (stereo not given) | 0.11 µM
CNC(=O)C(C)c1ccc(-c2ccccc2)cc1 (stereo not given) | 19.5 µM
CC(C(N)=O)c1ccc(-c2ccccc2)cc1 (stereo not given) | 64.5 µM
COC(=O)C(C)c1ccc(-c2ccccc2)c(F)c1 (stereo not given) | 210 µM
CC(C(=O)N(C)C)c1ccc(-c2ccccc2)cc1 (stereo not given) | 4.8 µM

Continued by falling IC50, values first:

IC50 | Structure (SMILES)
59 µM | CC(C)Cc1ccc(C(C)C(=O)O)cc1[N+](=O)[O-] (stereo not given)
24 µM | CNC(=O)C(C)c1ccc(-c2ccccc2)c(F)c1 (stereo not given)
8.3 µM | CC(C(N)=O)c1ccc(-c2ccccc2)c(F)c1 (stereo not given)
